# Assay outcomes as filed in PubChem BioAssay.
# Many of the other results were omitted from the sample, so hits are more common in it than they were.
# FXN GAA850 act = increases GAA850 frataxin promoter reporter activity; 360,000 compounds, 0.56% hits; activation, % at 6 µM; HEK293 lucGAA850 FXN promoter luciferase reporter, 24 h; percent of 10 µM SAHA response; AID 540364;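 active = activation above the average of all compounds screened plus 3 SD, cutoff fixed separately per campaign, cut at about 7.5% in these data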
# CHOP inh = CHOP inhibition in unfolded protein response. CHO-K1 CHOP-promoter luciferase, tunicamycin-induced, 15-18 h. 220,000 compounds, 3.8% hits. AID 2732. inhibition, % at 10 µM;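 active = compounds that reduced the stress-induced luciferase reporter signal by more than about 70% of percent inhibition, limit read from the data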
# UPR XBP1 act = adaptive UPR (XBP1) activation | CHO-XBP1 luciferase reporter, IRE1-XBP1 UPR activation, luminescence; percent of tunicamycin response, DMSO as zero | activation, % at 20 µM | 330,000 compounds, 0.33% hits;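 active = versus positive control, 20 µM dose yields 30% or more activation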
#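 Material: CHO-XBP1 cells stably carrying IRE1-XBP1-driven luciferase reporter | Medium: F12 with 10% serum | Compound dosing: 20 µM single concentration, DMSO 1% | Incubation: Overnight seeding at 37 °C, 6 h compound treatment at 37 °C | Detection: Steady-Glo luminescence read | Read-out basis: % activation of reporter signal versus tunicamycin and DMSO controls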
# CHOP UPR activ = activators of apoptotic arm of unfolded protein response (CHOP) | CHO-CHOP luciferase reporter, UPR activation, luminescence; percent of tunicamycin response over DMSO baseline | activation, % at 10 µM | 330,000 compounds, 0.34% hits;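 active = at 10 µM dose, activation of 40% or more, normalized to positive control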
#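 measured by = luciferase luminescence | assay system = CHO-CHOP cells, stable luciferase reporter of PERK-eIF2a-CHOP signalling | amount = 500 reporter cells seeded per well | timing = 6 h compound exposure at 37 °C after overnight seeding | controls = positive tunicamycin 10 µg/mL, negative DMSO alone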
# Hits are given with their value; – = inactive; · = not tested or not shown.
SMILES,FXN GAA850 act,CHOP inh,UPR XBP1 act,CHOP UPR activ
Cc1cccc(CSc2ncnc3ccccc23)c1,–,73,–,–
CC(=O)C(Cl)C(=O)Nc1ccccc1 (centres undefined),–,83,·,·
C/C(=N\NC(=O)c1ccc(N2CCCC2=O)cc1)c1ccccc1,–,·,–,–
CCc1c(C)nc2cc(-c3cc(OC)cc(OC)c3)nn2c1N1CCCC1,–,92,–,–
CCOC(=O)C(C)N1c2cccc3cccc(c23)S1(=O)=O (centres undefined),–,·,·,·
O=C(Nc1nc(-c2ccccc2)cs1)Nc1ccc(F)cc1F,–,88.6,–,–
COc1ccc(CCN(C(=O)C(F)(F)F)C(C(=O)NC2CCCCC2)c2ccc(C)s2)cc1 (centres undefined),–,87,–,–
CCCC(=O)N1CCCC1(C)C(=O)Nc1ccc(OC(F)F)cc1 (centres undefined),–,·,·,·
O=C(NC1CCCCC1)C(c1ccc(F)cc1)N(Cc1cccs1)C(=O)CN1C(=O)c2ccccc2S1(=O)=O (centres undefined),–,90.8,–,–
Cc1cccc2sc(NC(=O)CCNS(=O)(=O)c3cccs3)nc12,–,–,–,–
CCc1nnc(NC(=O)CSc2nc(-c3ccccc3)c(-c3ccccc3)o2)s1,–,84,–,–
CCOC(=O)c1c(NC(=S)Nc2ccc(F)cc2)sc2c1CCC2,–,73.6,–,–
COCCn1c(=NC(=O)c2sc3ccccc3c2Cl)sc2cc(S(N)(=O)=O)ccc21,–,75,–,–
O=C(Nc1cc(C(F)(F)F)ccc1Cl)c1ccc(NC(=O)C(F)(F)F)cc1,–,–,–,–
O=C(O)c1cccc(NC(CNS(=O)(=O)c2ccc(Cl)cc2)c2ccccc2)c1 (centres undefined),–,–,–,–
O=C(COc1ccccc1)NC(=S)Nc1cccc2c(O)cccc12,–,·,·,·
COc1ccc(-c2nn(CCC(=O)O)cc2CCC(=O)O)cc1,–,–,–,–
COc1cc(-c2cc(NC=O)c3ncc(-c4ccc(C(C)=O)cc4)n3c2)ccc1O,–,·,·,·
C[C@H]1CN([C@@H](C)CO)S(=O)(=O)c2ccc(C#Cc3cccnc3)cc2O[C@@H]1CN(C)C(=O)Nc1ccc2c(c1)OCO2,–,·,·,·
CSc1nc(C)c(Cc2ccccc2)c(=O)[nH]1,–,–,–,–
COC(=O)CSC1=NS(=O)(=O)c2ccccc21,–,–,–,–
CSc1cccc(CN2CCCC(CO)(Cc3cccc(Cl)c3)C2)c1 (centres undefined),–,95,–,–
CCCCCn1c2c(c(=N)c3ccccc31)CCC2,–,–,–,–
N/C(=N\OC(=O)c1ccccc1)C(Cc1ccccc1)C(=O)NOC(=O)c1ccccc1 (centres undefined),–,·,·,·
C[C@H](CO)N1C[C@H](C)[C@@H](CN(C)S(=O)(=O)c2cccs2)OCc2cnnn2CCCC1=O,–,·,·,·
SMILES,FXN GAA850 act,CHOP inh,UPR XBP1 act,CHOP UPR activ
COc1ccc(/C=C2\SC(=S)N(CCCC(=O)NNC(=O)c3ccccc3O)C2=O)cc1,–,105.9,–,–
O=C(CCc1nc(-c2ccccc2)no1)Nc1cc(C(F)(F)F)ccc1Cl,–,93,–,–
Cc1cc(Br)c(OCc2ccc(C(=O)N/N=C/c3ccc[nH]3)cc2)c(Br)c1,–,·,99,41
NS(=O)(=O)c1ccc(CCNC(=O)CNCCc2ccc(C(F)(F)F)cc2)cc1,–,·,–,–
Cc1ccc(C(=O)CSc2nnc3c4ccccc4nc(C(C)(C)C)n23)cc1,–,70.1,–,–
CC(NC(=O)C(=O)N/N=C\c1ccc([N+](=O)[O-])cc1)c1ccccc1 (centres undefined),–,84,–,–
COc1ccc(S(=O)(=O)N2CCOC2CNC(=O)C(=O)NCc2ccc3c(c2)OCO3)cc1C (centres undefined),–,·,·,·
O=C(N/C=C/c1ccccc1)Nc1ccc(Cl)cc1,–,87.1,–,–
O=C(Nc1ccc2oc(-c3cccc(F)c3)nc2c1)c1ccccc1F,–,73,–,–
O=C(Nc1ccc2c(c1)OCO2)c1cc(C2CCCCN2C(=O)c2ccc(Cl)cc2)on1 (centres undefined),–,·,·,·
Cc1cc(Oc2ccc(C#N)cc2)nc(NCc2ccccc2)n1,–,77,–,–
Cc1ccc(NC2CCCCC2NS(=O)(=O)c2ccc(Cl)cc2)cc1 (centres undefined),–,90.5,–,–
Cn1c(=O)cc(-c2ccccc2)c2ccccc21,–,80.0,–,–
CCc1ccccc1Nc1nc(-c2cccnc2)cs1,–,·,–,–
O=C(Nc1cc(-c2ccccc2)[nH]n1)c1ccccc1F,–,–,–,–
Cc1ccc(C(=O)/C=C/c2cn(CN3CCN(C)CC3)c3ccccc23)cc1,–,82,–,–
COc1ccc(-c2cc(NC(C)=O)c3ncc(-c4ccccc4)n3c2)c(OC)c1,–,·,·,·
Cc1ccc(S(=O)(=O)N2CCN(c3nc4ccccc4nc3-n3nc(C)cc3C)CC2)cc1,–,73,–,–
O=C(OCn1ncc(Cl)c(Cl)c1=O)c1ccccc1Cl,–,107,·,·
CCOc1ccc(C(=O)NC(=S)NC2CCCC2)cc1[N+](=O)[O-],–,71,–,–
CC(N)=NCCCC[C@@H](N)C(=O)O,·,–,·,·
CCOC(=O)C1CCCN(C(=O)Cn2sc3nc(C)cc(C)c3c2=O)C1 (centres undefined),–,109.3,–,–
Cc1cc(C)c(C(=O)c2cccs2)c(C)c1,–,·,·,·
CC1=C(C(=O)N(C)C)CC(CC(=O)NC2CCCCC2)C(=O)N1CCCN1CCCC1=O (centres undefined),–,·,·,·
O=C(NCc1ccccc1)Nc1nnc([C@@H]2C[C@H](O)[C@@H](CO)O2)s1,–,·,·,·
SMILES,FXN GAA850 act,CHOP inh,UPR XBP1 act,CHOP UPR activ
Cc1ccc(Cn2nc(-c3ccccc3)nc2-c2ccccc2)cc1,–,75,–,–
CCCc1c(C(=O)N/N=C/c2ccoc2)nnn1-c1nonc1N,–,·,·,·
CC(C)Oc1ccc(C(=O)Nc2ccc(N3CCCCC3)cc2)cc1,–,71,–,–
CCN1CCC2(CC1)N=C(c1ccc(F)cc1)C(=S)N2C(=O)c1ccc(C(C)(C)C)cc1,–,92.8,–,–
Cc1cccc(NC(=O)Nc2nnc([C@H]3C[C@H](O)[C@@H](CO)O3)s2)c1,–,·,·,·
CCCCNC(=O)C1(C)CCN1Cc1ccc(C#N)cc1 (centres undefined),–,·,·,·
